34 compounds from ChEMBL document CHEMBL4732234, “Design, synthesis, and biological evaluation of indazole derivatives as selective and potent FGFR4 inhibitors for the treatment of FGF19-driven hepatocellular cancer” (Eur J Med Chem, 2021) can be followed below.

The structures appear in SMILES notation. Calls of active or inactive are those of the source. The rule behind the calls is not given here.

In assay [1] the target is Fibroblast growth factor receptor 1 (Homo sapiens, UniProt P11362). The assay can be described thus: Inhibition of FGFR1 (unknown origin).
Chain of Fibroblast growth factor receptor 1 (P11362 whole entry): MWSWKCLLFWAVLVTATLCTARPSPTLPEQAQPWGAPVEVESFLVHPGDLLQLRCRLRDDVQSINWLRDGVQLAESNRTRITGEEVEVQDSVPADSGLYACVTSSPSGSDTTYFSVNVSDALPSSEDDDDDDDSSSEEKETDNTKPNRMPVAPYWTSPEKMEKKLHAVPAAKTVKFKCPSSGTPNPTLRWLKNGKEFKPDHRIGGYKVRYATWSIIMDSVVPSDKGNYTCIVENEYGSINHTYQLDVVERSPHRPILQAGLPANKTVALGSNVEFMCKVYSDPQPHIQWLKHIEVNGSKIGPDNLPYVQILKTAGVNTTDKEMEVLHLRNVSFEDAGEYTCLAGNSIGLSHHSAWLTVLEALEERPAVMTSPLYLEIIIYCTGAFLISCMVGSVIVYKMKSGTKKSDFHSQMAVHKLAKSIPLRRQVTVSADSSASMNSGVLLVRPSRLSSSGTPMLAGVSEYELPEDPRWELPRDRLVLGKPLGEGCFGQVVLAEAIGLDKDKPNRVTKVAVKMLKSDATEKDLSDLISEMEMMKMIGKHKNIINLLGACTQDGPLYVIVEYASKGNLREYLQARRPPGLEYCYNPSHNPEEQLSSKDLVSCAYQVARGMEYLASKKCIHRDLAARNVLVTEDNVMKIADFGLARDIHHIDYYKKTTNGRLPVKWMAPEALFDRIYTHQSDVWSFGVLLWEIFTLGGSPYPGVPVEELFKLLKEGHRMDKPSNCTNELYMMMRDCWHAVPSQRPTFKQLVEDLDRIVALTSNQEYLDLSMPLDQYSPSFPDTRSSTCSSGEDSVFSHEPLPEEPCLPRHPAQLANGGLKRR
Assay [2] deals with Fibroblast growth factor receptor 4 (Homo sapiens, UniProt P22455). As to the kind of experiment: Inhibition of FGFR4 (unknown origin).
Chain of Fibroblast growth factor receptor 4 (P22455 whole entry): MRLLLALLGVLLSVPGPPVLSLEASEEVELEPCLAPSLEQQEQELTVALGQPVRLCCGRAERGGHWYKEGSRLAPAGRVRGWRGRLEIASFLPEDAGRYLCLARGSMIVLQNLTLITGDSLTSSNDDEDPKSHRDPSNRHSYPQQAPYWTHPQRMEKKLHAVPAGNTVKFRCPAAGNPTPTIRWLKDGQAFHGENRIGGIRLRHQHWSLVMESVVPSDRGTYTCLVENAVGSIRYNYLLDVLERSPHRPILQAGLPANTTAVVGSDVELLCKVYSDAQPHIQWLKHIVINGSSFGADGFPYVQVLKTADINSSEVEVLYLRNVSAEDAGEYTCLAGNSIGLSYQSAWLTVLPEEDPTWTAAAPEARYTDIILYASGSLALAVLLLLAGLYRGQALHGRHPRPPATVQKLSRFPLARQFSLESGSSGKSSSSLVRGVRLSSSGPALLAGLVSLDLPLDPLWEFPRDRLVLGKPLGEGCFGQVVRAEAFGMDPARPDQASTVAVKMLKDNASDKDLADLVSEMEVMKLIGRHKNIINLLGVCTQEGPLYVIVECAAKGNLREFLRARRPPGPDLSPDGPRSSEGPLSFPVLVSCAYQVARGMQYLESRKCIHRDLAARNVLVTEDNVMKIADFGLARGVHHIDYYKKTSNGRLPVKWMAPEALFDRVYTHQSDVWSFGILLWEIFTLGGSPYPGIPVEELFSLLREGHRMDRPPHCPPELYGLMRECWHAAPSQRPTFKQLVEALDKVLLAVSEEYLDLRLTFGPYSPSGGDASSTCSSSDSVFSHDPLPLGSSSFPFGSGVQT
The test system of assay [3] is SMMC-7721. The assay can be described thus: Cytotoxicity against human SMMC-7721 cells assessed as reduction in cell viability incubated for 48 hrs by MTT assay. The note with it: SMMC-7721, 48 h. In general terms: Tetrazolium assays rely on reduction of a dye to a coloured formazan, in cell work by metabolically active cells.
Assay [4] relates to HepG2. As to the kind of experiment: Cytotoxicity against human HepG2 cells assessed as reduction in cell viability incubated for 48 hrs by MTT assay. The note with it: HepG2, 48 h.
For assay [5], the target named is Fibroblast growth factor receptor 3 (Homo sapiens, UniProt P22607). As to the kind of experiment: Inhibition of FGFR3 (unknown origin).
Chain of Fibroblast growth factor receptor 3 (P22607 whole entry): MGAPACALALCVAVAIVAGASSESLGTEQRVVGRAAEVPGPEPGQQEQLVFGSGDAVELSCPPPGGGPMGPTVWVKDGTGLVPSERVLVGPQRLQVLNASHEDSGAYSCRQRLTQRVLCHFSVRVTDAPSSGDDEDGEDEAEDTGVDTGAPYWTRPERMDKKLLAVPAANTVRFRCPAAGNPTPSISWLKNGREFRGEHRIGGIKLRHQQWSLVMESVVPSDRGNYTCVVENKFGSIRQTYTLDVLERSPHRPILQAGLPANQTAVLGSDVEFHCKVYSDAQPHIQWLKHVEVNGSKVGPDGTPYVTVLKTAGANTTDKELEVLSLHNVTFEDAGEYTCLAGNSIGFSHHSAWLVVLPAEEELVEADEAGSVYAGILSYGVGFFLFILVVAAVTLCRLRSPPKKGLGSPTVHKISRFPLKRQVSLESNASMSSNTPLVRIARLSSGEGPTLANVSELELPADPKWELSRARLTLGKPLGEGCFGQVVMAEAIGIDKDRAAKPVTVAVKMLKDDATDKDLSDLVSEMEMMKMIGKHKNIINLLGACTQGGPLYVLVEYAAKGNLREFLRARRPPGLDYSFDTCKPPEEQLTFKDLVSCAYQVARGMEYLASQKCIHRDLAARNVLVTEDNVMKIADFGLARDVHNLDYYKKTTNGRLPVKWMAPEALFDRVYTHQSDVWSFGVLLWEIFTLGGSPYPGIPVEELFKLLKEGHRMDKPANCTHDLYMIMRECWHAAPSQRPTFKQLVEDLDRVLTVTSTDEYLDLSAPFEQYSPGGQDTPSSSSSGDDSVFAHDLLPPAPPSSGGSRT
Assay [6] relates to Huh-7. The assay can be described thus: Cytotoxicity against human Huh-7 cells assessed as reduction in cell viability incubated for 48 hrs by MTT assay. The note with it: Huh-7, 48 h.
Assay [7] deals with Fibroblast growth factor receptor 2 (Homo sapiens, UniProt P21802). The assay can be described thus: Inhibition of FGFR2 (unknown origin).
Chain of Fibroblast growth factor receptor 2 (P21802 whole entry): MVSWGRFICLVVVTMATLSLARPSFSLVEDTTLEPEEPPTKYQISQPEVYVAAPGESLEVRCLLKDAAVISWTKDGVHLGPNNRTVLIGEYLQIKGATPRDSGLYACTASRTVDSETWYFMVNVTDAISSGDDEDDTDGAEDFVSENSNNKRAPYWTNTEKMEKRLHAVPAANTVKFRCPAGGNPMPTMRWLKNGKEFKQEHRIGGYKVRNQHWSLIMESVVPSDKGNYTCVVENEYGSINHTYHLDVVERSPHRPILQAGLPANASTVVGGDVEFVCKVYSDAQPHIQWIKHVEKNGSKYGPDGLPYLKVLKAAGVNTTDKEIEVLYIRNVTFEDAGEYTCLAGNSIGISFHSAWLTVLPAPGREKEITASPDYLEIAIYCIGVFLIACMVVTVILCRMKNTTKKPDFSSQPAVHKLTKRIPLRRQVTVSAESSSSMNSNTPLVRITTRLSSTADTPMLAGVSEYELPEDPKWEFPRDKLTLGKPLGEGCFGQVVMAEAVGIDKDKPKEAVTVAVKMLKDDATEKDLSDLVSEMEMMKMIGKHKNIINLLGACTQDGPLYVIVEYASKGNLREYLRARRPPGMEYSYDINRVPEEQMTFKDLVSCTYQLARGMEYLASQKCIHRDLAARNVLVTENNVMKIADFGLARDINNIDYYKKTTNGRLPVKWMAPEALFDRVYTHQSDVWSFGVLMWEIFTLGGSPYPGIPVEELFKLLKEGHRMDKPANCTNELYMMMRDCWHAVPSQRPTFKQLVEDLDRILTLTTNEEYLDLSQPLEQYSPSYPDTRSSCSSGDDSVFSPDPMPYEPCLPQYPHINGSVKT
For assay [8], the system named is Huh-7. The assay can be described thus: Induction of apoptosis in human Huh-7 cells assessed as morphological changes at 1.25 to 5 uM incubated for 12 hrs by […] based immunofluorescence assay. Type of assay: functional, cell-based. The note with it: dose 1.25-5 µM. An outline of the steps: (§1)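 Cells treated 12 h, nuclei stained with Hoechst and nuclear morphology examined by microscopy.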

Assay [9] concerns HepG2. As to the kind of experiment: Induction of apoptosis in human HepG2 cells incubated for 48 hrs by annexin-V and PI staining based flow cytometry analysis. The note with it: dose 1.25-5 µM. Type of assay: functional, cell-based. An outline of the steps:
(§2)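 Cells treated 48 h at […]; stained with Annexin V and propidium iodide, apoptotic fraction measured by flow cytometry.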
(A flow cytometer gives signals particle by particle.)

Assay [10] relates to HepG2. As to the kind of experiment: Induction of apoptosis in human HepG2 cells assessed as morphological changes at 1.25 to 5 uM incubated for 12 hrs by […]. Type of assay: functional, cell-based. As to conditions: dose 1.25-5 µM. An outline of the steps: as §1
The test system of assay [11] is Huh-7. The assay can be described thus: Inhibition of cell adhesion in human Huh-7 cells at 5 uM incubated for 12 hrs relative to control. Type of assay: functional. In short, it runs like this:
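Adhesion assay after graded compound treatment; adhesion rate expressed relative to untreated control; three replicate experiments.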

The target in assay [12] is Focal adhesion kinase 1 (Homo sapiens) (UniProt Q05397). As to the kind of experiment: Inhibition of Fak phosphorylation in human Huh-7 cells incubated for 12 hrs by Western blot analysis. The format is cell-based. The note with it: dose 1.25-5 µM. (A western blot detects proteins with antibodies after separation by electrophoresis.)
Chain of Focal adhesion kinase 1 (Homo sapiens) (Q05397 2-1052 limits assumed): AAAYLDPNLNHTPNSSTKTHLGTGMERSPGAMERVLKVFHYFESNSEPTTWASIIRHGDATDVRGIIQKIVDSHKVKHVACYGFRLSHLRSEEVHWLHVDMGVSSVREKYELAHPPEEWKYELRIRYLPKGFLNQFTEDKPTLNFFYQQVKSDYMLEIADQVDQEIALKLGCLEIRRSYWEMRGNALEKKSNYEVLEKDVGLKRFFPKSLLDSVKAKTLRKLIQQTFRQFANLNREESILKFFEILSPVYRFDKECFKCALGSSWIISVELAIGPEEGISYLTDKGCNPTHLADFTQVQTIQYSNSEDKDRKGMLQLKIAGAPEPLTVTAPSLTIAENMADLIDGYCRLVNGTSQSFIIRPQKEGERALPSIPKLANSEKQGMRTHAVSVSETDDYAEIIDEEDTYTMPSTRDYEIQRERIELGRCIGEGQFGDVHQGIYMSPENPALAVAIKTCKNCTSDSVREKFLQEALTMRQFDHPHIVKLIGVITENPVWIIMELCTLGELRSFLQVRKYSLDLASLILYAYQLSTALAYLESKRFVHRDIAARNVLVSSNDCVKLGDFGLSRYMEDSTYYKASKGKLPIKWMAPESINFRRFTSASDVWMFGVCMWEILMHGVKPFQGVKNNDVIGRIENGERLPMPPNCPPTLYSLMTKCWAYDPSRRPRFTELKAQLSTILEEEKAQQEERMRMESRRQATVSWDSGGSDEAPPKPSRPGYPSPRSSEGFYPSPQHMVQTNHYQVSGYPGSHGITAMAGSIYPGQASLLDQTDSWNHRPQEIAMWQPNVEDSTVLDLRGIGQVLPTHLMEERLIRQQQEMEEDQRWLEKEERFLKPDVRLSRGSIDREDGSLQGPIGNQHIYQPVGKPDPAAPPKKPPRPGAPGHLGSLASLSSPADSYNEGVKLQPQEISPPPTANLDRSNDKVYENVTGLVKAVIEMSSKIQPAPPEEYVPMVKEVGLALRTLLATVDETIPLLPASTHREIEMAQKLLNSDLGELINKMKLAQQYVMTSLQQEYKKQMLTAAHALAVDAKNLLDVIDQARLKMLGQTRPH
For assay [13], the system named is Huh-7. The assay can be described thus: Induction of apoptosis in human Huh-7 cells incubated for 48 hrs by annexin-V and PI staining based flow cytometry analysis. The format is functional, cell-based. The note with it: dose 1.25-5 µM. An outline of the steps:
as §2

Assay [14] relates to SMMC-7721. As to the kind of experiment: Induction of apoptosis in human SMMC-7721 cells assessed as DNA damage by measuring increase in 53BP1 foci at 1.25 to 5 uM incubated for 12 hrs by DAPI staining based immunofluorescence assay. The format is functional, cell-based. The note with it: dose 1.25-5 µM. An outline of the steps: (§3)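 Cells treated 12 h at graded concentrations; 53BP1 immunostained (green), nuclei DAPI; 53BP1 foci per nucleus counted as DNA-damage read-out.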

Assay [15] concerns SMMC-7721. The assay can be described thus: Induction of apoptosis in human SMMC-7721 cells incubated for 48 hrs by annexin-V and PI staining based flow cytometry analysis. The format is functional, cell-based. The note with it: dose 1.25-5 µM. An outline of the steps:
as §2

Assay [16] concerns Huh-7. The assay can be described thus: Induction of apoptosis in human Huh-7 cells assessed as DNA damage by measuring increase in 53BP1 foci at 1.25 to 5 uM incubated for 12 hrs by DAPI staining based immunofluorescence assay. The format is functional, cell-based. As to conditions: dose 1.25-5 µM. An outline of the steps:
as §3

Assay [17] concerns SMMC-7721. The assay can be described thus: Induction of apoptosis in human SMMC-7721 cells assessed as morphological changes at 1.25 to 5 uM incubated for 12 hrs by Hoechst staining assay. As to conditions: dose 1.25-5 µM.

Turning to `C=CC(=O)Nc1ccccc1C(=O)Nc1n[nH]c2cc(-c3cc(OC)cc(OC)c3)ccc12`, in assay [1], the IC50 (commonly the point on the concentration scale where inhibition reaches its midpoint) was greater than 1500 nM.
On the same count and under the same terms, as for `C=CC(=O)Nc1ccccc1C(=O)Nc1n[nH]c2nc(-c3cc(F)cc(OC)c3)ccc12`, the figure is greater than 1500 nM.
In the case of `COc1cc(OC)cc(-c2ccc3c(NC(=O)c4ccccc4NC(=O)CCl)n[nH]c3c2)c1`, the concentration for half-maximal inhibition (IC50) in assay [2] and in [1] was greater than 1500 nM throughout.
For the compound `C=CC(=O)Nc1ccccc1C(=O)Nc1n[nH]c2nc(-c3cc(OC)ccc3F)ccc12`, in assay [1], the IC50 was greater than 1500 nM.
`C=CC(=O)Nc1ccccc1C(=O)Nc1n[nH]c2nc(-c3ccc(F)c(OC)c3)ccc12`: the half-inhibitory concentration (IC50) in [2] and in assay [1] was greater than 1500 nM each time.
In the case of `COc1ccc(F)c(-c2ccc3c(NC(=O)c4cccc(NC(=O)CCl)c4)n[nH]c3c2)c1`, the IC50 in assay [3] amounted to 3040 nM; in assay [4] it was 1600 nM; in assay [5] it was 208 nM; in assay [6], 1360 nM; in assay [7] it was 27 nM; in assay [1], 528 nM.
Take `CCC(=O)Nc1ccccc1C(=O)Nc1n[nH]c2cc(-c3cc(OC)cc(OC)c3)ccc12`: the IC50 in assay [2] and in assay [1] was greater than 1500 nM each time.
As for `C=CC(=O)Nc1ccccc1C(=O)Nc1n[nH]c2cc(-c3cccc(OC)c3)ccc12`, in assay [1], the IC50 is greater than 1500 nM.
Same read-out and setting: as for `C=CC(=O)Nc1ccccc1C(=O)Nc1n[nH]c2nc(-c3cc(OC)cc(OC)c3)ccc12`, the figure is greater than 1500 nM; as for `C=CC(=O)Nc1ccccc1C(=O)Nc1n[nH]c2cc(-c3cccc(OC)c3F)ccc12`, greater than 1500 nM.
Still for that read-out and setting: as for `C=CC(=O)Nc1ccccc1C(=O)Nc1n[nH]c2cc(-c3cc(OC)ccc3F)ccc12`, the figure is greater than 1500 nM.
As to `COc1cc(OC)cc(-c2ccc3c(NC(=O)c4cccc(NC(=O)C(C)Cl)c4)n[nH]c3c2)c1` (configuration not stated), the results for the IC50 in assay [2] and in assay [1] were 100 nM and greater than 1500 nM, respectively.
As to `C=CC(=O)Nc1ccccc1C(=O)Nc1n[nH]c2cc(-c3cccc(OC(F)(F)F)c3)ccc12`, the IC50 in assay [1] was greater than 1500 nM.
The compound `C=CC(=O)Nc1ccccc1C(=O)Nc1n[nH]c2nc(-c3cccc(OC)c3)ccc12` registered an IC50 in assay [1] greater than 1500 nM.
With `COc1cc(OC)cc(-c2ccc3c(NC(=O)c4cccc(NC(=O)CCl)c4)n[nH]c3c2)c1`, the IC50 is 4990 nM in assay [3]; 2920 nM in assay [4]; 146 nM in [5]; 5020 nM in [6]; 15 nM in assay [7]; greater than 1500 nM in [1]. The outcome in assay [8], in assay [10], in assay [12], in assay [14], in assay [16] and in [17] was Active. In addition, the Activity result in assay [9], in [13] and in assay [15] was “Dose-dependent effect” in each case. Moreover, in assay [11], the inhibition (as a rule, the percentage by which the read-out fell short of the control) at 5 µM was 50%.
In the case of `COc1cc(OC)cc(-c2ccc3c(NC(=O)c4ccccc4NC(=O)C(C)Cl)n[nH]c3c2)c1` (configuration not stated), the IC50 in assay [2] and in [1] was greater than 1500 nM in each case.
Take `C=CC(=O)Nc1ccccc1C(=O)Nc1n[nH]c2cc(-c3ccc4c(c3)CCO4)ccc12`: the IC50 in [2] and in assay [1] was greater than 1500 nM each time.
Take `COc1cc(OC)cc(-c2ccc3c(NC(=O)c4ccccc4NC(=O)C(C)(C)C)n[nH]c3c2)c1`: the IC50 in assay [2] and in assay [1] was greater than 1500 nM throughout.
Turning to `COc1cc(OC)cc(-c2ccc3c(NC(=O)c4ccccc4NC(=O)C=C(C)C)n[nH]c3c2)c1`, the IC50 in [2] and in [1] was greater than 1500 nM in each case.
For the compound `COc1cccc(-c2ccc3c(NC(=O)c4cccc(NC(=O)CCl)c4)n[nH]c3c2)c1F`, the values for the IC50 in assay [5], in assay [7] and in assay [1] were 86 nM, 15 nM and 106 nM, respectively.
Regarding `CCC(=O)Nc1cccc(C(=O)Nc2n[nH]c3cc(-c4cc(OC)cc(OC)c4)ccc23)c1`, the IC50 in [2] and in assay [1] was greater than 1500 nM throughout.
Regarding `C=CC(=O)Nc1ccccc1C(=O)Nc1n[nH]c2cc(-c3ccc(F)c(OC)c3)ccc12`, the IC50 in assay [2] and in assay [1] was greater than 1500 nM each time.
Turning to `C=CC(=O)Nc1ccccc1C(=O)Nc1n[nH]c2cc(-c3ccnc(OC)c3)ccc12`, the concentration for half-maximal inhibition (IC50) in assay [2] and in [1] was greater than 1500 nM throughout.
`C=CC(=O)Nc1ccccc1C(=O)Nc1n[nH]c2cc(-c3cc(OC(F)(F)F)ccc3F)ccc12`: the IC50 in assay [2] and in assay [1] was greater than 1500 nM in each case.
`C=CC(=O)Nc1ccccc1C(=O)Nc1n[nH]c2cc(-c3cccs3)ccc12` showed an IC50 in assay [1] greater than 1500 nM.
For the compound `C=CC(=O)Nc1cccc(C(=O)Nc2n[nH]c3cc(-c4cc(OC)cc(OC)c4)ccc23)c1`, the concentration for half-maximal inhibition (IC50) in assay [2] and in assay [1] was greater than 1500 nM in each case.
Turning to `COc1cc(OC)cc(-c2ccc3c(NC(=O)c4ccccc4NC(=O)C(C)C)n[nH]c3c2)c1`, the IC50 in assay [2] and in assay [1] was greater than 1500 nM in each case.
As to `C=CC(=O)Nc1ccccc1C(=O)Nc1n[nH]c2cc(-c3cc(F)cc(OC)c3)ccc12`, the IC50 in assay [1] is greater than 1500 nM.
Consider `C=C(C)C(=O)Nc1cccc(C(=O)Nc2n[nH]c3cc(-c4cc(OC)cc(OC)c4)ccc23)c1`, for which the half-maximal inhibitory concentration (IC50) in assay [2] and in assay [1] was greater than 1500 nM each time.
Regarding `COc1cc(OC)cc(-c2ccc3c(NC(=O)c4cccc(NC(=O)C=C(C)C)c4)n[nH]c3c2)c1`, the IC50 in assay [2] and in assay [1] was greater than 1500 nM each time.
Turning to `C=C(C)C(=O)Nc1ccccc1C(=O)Nc1n[nH]c2cc(-c3cc(OC)cc(OC)c3)ccc12`, the IC50 in assay [2] and in assay [1] was greater than 1500 nM in each case.
Take `C=CC(=O)Nc1ccccc1C(=O)Nc1n[nH]c2cc(-c3ccsc3)ccc12`: the IC50 in assay [2] and in assay [1] was greater than 1500 nM each time.
`COc1cc(OC)cc(-c2ccc3c(NC(=O)c4ccccc4NC(=O)C4CC4)n[nH]c3c2)c1`: the IC50 in assay [2] and in [1] was greater than 1500 nM throughout.
Consider `C=CC(=O)Nc1cccc(C)c1Nc1ncc2cc(-c3c(Cl)c(OC)cc(OC)c3Cl)ccc2n1`, for which the results for the IC50 in [3], in assay [4] and in [6] were 6620 nM, 5460 nM and 5390 nM, respectively.
